System: luciferase expression in M21+GL3 cells
Assay: Luciferase knockdown
Assay type: cell-based, human
Conditions: 25 nM, no transfection agent; 4 h serum free, then 2% serum to 96 h
Procedure, shortened: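 M21+GL3 stable clone made by nucleoporation with pGL3-promoter plus pcDNA3.1/hygro (10:1), selected two weeks in 500 μg/ml hygromycin B. siRNA added 4 h at 37°C in serum-free OPTI-MEM, then serum added to 2% and incubated to 96 h total. Lipofectamine 2000-complexed siRNA served as positive control, its medium swapped to DMEM-H with 2% serum. Lysate luminescence read and normalized to total cellular protein.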

Substance: AccGAAAGGucuuAccGGAdTsdTX2 (head to tail) [compound 14]
- reduction in luciferase: 70%

From paper PMC3718025 (Bioconjugate chemistry, 2011)
